Measured values from ChEMBL document CHEMBL1125014, “Synthesis and structure-activity relationships of new 9-N-alkyl derivatives of 9(S)-erythromycylamine” (1990).
Values after ≈ are worked out from the molar mass of the structure shown.

Assays:
[1] = system: Haemophilus influenzae; assay: MIC value was measured against haemophilus influenzae CL; format: functional
[2] = system: Mus musculus; assay: ED50 value was measured by sc administration against streptococcus pyogenes infection in mice (in vivo, in experiment 1); format: functional
Method in brief: (§1)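 Infected mice were dosed orally or subcutaneously at 1 and 5 h postinfection, 0.25 mL of antibiotic solution in 10% aqueous ethanol per dose. Tartaric acid was added where needed for solubility. Several dose concentrations were tested to give the ED50.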

[3] = system: Mus musculus; assay: ED50 value was measured by po administration against streptococcus pyogenes infection in mice (in vivo, in experiment 1); format: functional; method in brief: as §1
[4] = system: Mus musculus; assay: ED50 value was measured by po administration against streptococcus pyogenes infection in mice (in vivo, in experiment 3); format: functional
[5] = system: Mus musculus; assay: ED50 value was measured by sc administration against staphylococcus aureus infection in mice (in vivo, in experiment 1); format: functional; method in brief: as §1
[6] = system: Mus musculus; assay: ED50 value was measured by sc administration against staphylococcus aureus infection in mice (in vivo, in experiment 3); format: functional
[7] = system: Mus musculus; assay: ED50 value was measured by sc administration against streptococcus pneumoniae infection in mice (in vivo, in experiment 1); format: functional; method in brief: as §1
[8] = system: Mus musculus; assay: ED50 value was measured by sc administration against streptococcus pneumoniae infection in mice (in vivo, in experiment 3); format: functional
[9] = system: Staphylococcus aureus; assay: Effective dose against mice infected with Staphylococcus aureus after peroral administration (in vivo); format: functional; conditions: in Mus musculus, po
[10] = system: Streptococcus pneumoniae; assay: Effective dose against mice infected with streptococcus pneumoniae after peroral administration (in vivo); format: functional; conditions: in Mus musculus, po
[11] = system: Streptococcus pyogenes; assay: Effective dose against mice infected with streptococcus pyogenes after peroral administration (in vivo); format: functional; conditions: in Mus musculus, po
[12] = system: Mus musculus; assay: ED50 value was measured by po administration against staphylococcus aureus infection in mice (in vivo, in experiment 1); format: functional; method in brief: as §1
[13] = system: Mus musculus; assay: ED50 value was measured by po administration against staphylococcus aureus infection in mice (in vivo, in experiment 3); format: functional
[14] = system: Mus musculus; assay: ED50 value was measured by po administration against streptococcus pneumoniae infection in mice (in vivo, in experiment 1); format: functional; method in brief: as §1
[15] = system: Mus musculus; assay: ED50 value was measured by po administration against streptococcus pneumoniae infection in mice (in vivo, in experiment 3); format: functional
[16] = system: Mus musculus; assay: Plasma concentration in mice was determined by subcutaneous administration, 20 mg/kg at 1 hr; format: functional, organism-based; set-up: dose 20 mg/kg
Method in brief: (§2)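 Mice given 20 mg/kg orally or subcutaneously; peripheral plasma sampled at 5, 20 and 40 min and at 1, 2 and 4 h after dosing. Microbiological assay used Micrococcus luteus seeded in Antibiotic Medium 1, with zone sizes converted by the compound's own standard curve. Each value is the average of five mice per time point.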

[17] = system: Mus musculus; assay: Plasma concentration in mice was determined by subcutaneous administration, 20 mg/kg at 20 min; format: functional, organism-based; set-up: dose 20 mg/kg; method in brief: as §2
[18] = system: Mus musculus; assay: Plasma concentration in mice was determined by subcutaneous administration, 20 mg/kg at 40 min; format: functional, organism-based; set-up: dose 20 mg/kg; method in brief: as §2
[19] = system: Mus musculus; assay: Plasma concentration in mice was determined by subcutaneous administration, 20 mg/kg at 4 hr; format: functional, organism-based; set-up: dose 20 mg/kg; method in brief: as §2
[20] = system: Mus musculus; assay: Plasma concentration in mice was determined by subcutaneous administration, 20 mg/kg at 5 min; format: functional, organism-based; set-up: dose 20 mg/kg; method in brief: as §2
[21] = species on record: Rattus norvegicus; assay: Fluid concentration in kidney tissue was determined in rats at 6 hr; format: functional
Method in brief: (§3)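 Rats were gavaged at 20 mg/kg and tissues sampled 0.5–6 h after dosing. Drug was assayed microbiologically with Micrococcus luteus seeded in Antibiotic Media 1. Zone sizes were read against each compound's own standard curve. Values are the mean of three rats per time point, in μg/g.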

[22] = species on record: Rattus norvegicus; assay: Fluid concentration in liver tissue was determined in rats at 0.5 h; format: functional; method in brief: as §3
[23] = species on record: Rattus norvegicus; assay: Fluid concentration in liver tissue was determined in rats at 1 h; format: functional
Method in brief: (§4)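 Rats dosed by gavage at 20 mg/kg; lung, liver, kidney, urine and serum sampled at 0.5, 1, 2, 4 and 6 h after dosing. Antibiotic measured by microbiological assay with Micrococcus luteus seeded in Antibiotic Medium 1. Zone sizes were read against the standard curve for the same compound. Each value is the average of three rats per time point.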

[24] = species on record: Rattus norvegicus; assay: Fluid concentration in lung tissue was determined in rats at 0.5 h; format: functional; method in brief: as §4
[25] = species on record: Rattus norvegicus; assay: Fluid concentration in lung tissue was determined in rats at 1 h; format: functional; method in brief: as §4
[26] = species on record: Rattus norvegicus; assay: Fluid concentration in lung tissue was determined in rats at 2 h; format: functional; method in brief: as §4
[27] = species on record: Rattus norvegicus; assay: Fluid concentration in lung tissue was determined in rats at 4 h; format: functional; method in brief: as §4
[28] = species on record: Rattus norvegicus; assay: Fluid concentration in lung tissue was determined in rats at 6 h; format: functional; method in brief: as §4
[29] = system: Rattus norvegicus; assay: Plasma concentration in rats was determined by oral administration, 20 mg/kg at 1 hr; format: functional, organism-based; set-up: dose 20 mg/kg
Method in brief: (§5)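 Peripheral plasma antibiotic levels in rats given 20 mg/kg orally or subcutaneously. Plasma was sampled at timed points after dosing. Levels were measured by microbiological agar assay with Micrococcus luteus seeded in Antibiotic Media 1, reading zone sizes, and were calculated from a standard curve for the appropriate compound. Each value is the average of three rats per time point, in μg/mL.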

[30] = system: Rattus norvegicus; assay: Plasma concentration in rats was determined by oral administration, 20 mg/kg at 40 min; format: functional, organism-based; set-up: dose 20 mg/kg; method in brief: as §5
[31] = system: Streptococcus pneumoniae; assay: MIC value measured against streptococcus pneumoniae Park1; format: functional
[32] = system: Staphylococcus aureus; assay: MIC value measured against staphylococcus aureus X1; format: functional
[33] = system: Streptococcus pyogenes; assay: MIC value measured against streptococcus pyogenes C203; format: functional
[34] = system: Mus musculus; assay: Plasma concentration in mice was determined by subcutaneous administration, 20 mg/kg at 2 hr; format: functional, organism-based; set-up: dose 20 mg/kg; method in brief: as §2
[35] = system: Staphylococcus epidermidis; assay: microbe, parasite or virus in culture; format: functional
[36] = species on record: Mus musculus
[37] = species on record: Mus musculus; remark: listed apart in the source
[38] = species on record: Rattus norvegicus
[39] = species on record: Rattus norvegicus; remark: listed apart in the source
[40] = species on record: Rattus norvegicus; remark: listed apart in the source
[41] = species on record: Rattus norvegicus; remark: listed apart in the source
[42] = species on record: Rattus norvegicus; remark: listed apart in the source
[43] = system: Mus musculus; assay: ED50 value was measured by sc administration against staphylococcus aureus infection in mice (in vivo, in experiment 2); format: functional; method in brief: as §1
[44] = system: Mus musculus; assay: ED50 value was measured by sc administration against streptococcus pneumoniae infection in mice (in vivo, in experiment 2); format: functional; method in brief: as §1
[45] = system: Mus musculus; assay: Plasma concentration in mice was determined by oral administration, 20 mg/kg at 1 h; format: functional, organism-based; set-up: dose 20 mg/kg; method in brief: as §2
[46] = species on record: Rattus norvegicus; assay: Fluid concentration in kidney tissue was determined in rats at 4 h; format: functional; method in brief: as §3
[47] = species on record: Rattus norvegicus; assay: Fluid concentration in liver tissue was determined in rats at 2 h; format: functional; method in brief: as §4
[48] = species on record: Rattus norvegicus; assay: Fluid concentration in urine tissue was determined in rats at 0.5 h; format: functional; method in brief: as §4
[49] = species on record: Rattus norvegicus; assay: Fluid concentration in urine tissue was determined in rats at 2 h; format: functional; method in brief: as §4
[50] = system: Rattus norvegicus; assay: Plasma concentration in rats was determined by subcutaneous administration, 20 mg/kg at 1 h; format: functional, organism-based; set-up: dose 20 mg/kg; method in brief: as §5
[51] = system: Rattus norvegicus; assay: Plasma concentration in rats was determined by subcutaneous administration, 20 mg/kg at 2 h; format: functional, organism-based; set-up: dose 20 mg/kg; method in brief: as §5
[52] = system: Rattus norvegicus; assay: Plasma concentration in rats was determined by subcutaneous administration, 20 mg/kg at 5 min; format: functional, organism-based; set-up: dose 20 mg/kg; method in brief: as §5
[53] = Mus musculus, po, read-out: ED50
[54] = Mus musculus, sc, read-out: ED50

Compound: CC[C@H]1OC(=O)[C@H](C)[C@@H](O[C@H]2C[C@@](C)(OC)[C@@H](O)[C@H](C)O2)[C@H](C)[C@@H](O[C@@H]2O[C@H](C)C[C@H](N(C)C)[C@H]2O)[C@](C)(O)C[C@@H](C)C(=O)[C@H](C)[C@@H](O)[C@]1(C)O [ERYTHROMYCIN]
- MIC [1]: 1 mg/L (≈ 1.36 µM)
- ED50 [2]: 2.5 mg/kg
- ED50 [3]: 18 mg/kg
- ED50 [4, 53]: 12 mg/kg
- ED50 [5]: 1.6 mg/kg
- ED50 [6, 54]: 4.1 mg/kg
- ED50 [7]: 2.7 mg/kg
- ED50 [8, 54]: 3.5 mg/kg
- ED50 [9]: 41 mg/kg
- ED50 [10]: 44 mg/kg
- ED50 [11]: 21 mg/kg
- ED50 [12]: 15 mg/kg
- ED50 [13, 53]: 71 mg/kg
- ED50 [14]: 14 mg/kg
- ED50 [15, 53]: > 100 mg/kg
- Plasma concentration [16]: 4.26 µg/mL
- Plasma concentration [17]: 5.96 µg/mL
- Plasma concentration [18]: 4.36 µg/mL
- Plasma concentration [19]: 0 µg/mL
- Plasma concentration [20]: 5.84 µg/mL
- Activity [21]: 0 µg/mL
- Activity [22]: 0.15 µg/mL
- Activity [23]: 0.03 µg/mL
- Activity [24]: 1 µg/mL
- Activity [25]: 0.4 µg/mL
- Activity [26]: 0.04 µg/mL
- Activity [27]: 0.03 µg/mL
- Activity [28]: 0.04 µg/mL
- Plasma concentration [29]: 0.04 µg/mL
- Plasma concentration [30]: 0.11 µg/mL
- MIC [31]: 0.008 mg/L (≈ 0.0109 µM)
- MIC [32]: 0.12 mg/L (≈ 0.164 µM)
- MIC [33]: 0.015 mg/L (≈ 0.0204 µM)
- Plasma concentration [34]: 0.01 µg/mL
- MIC [35]: 0.06 mg/L (≈ 0.0818 µM)
- Plasma concentration [36]: 0 µg/mL
- Plasma concentration [37]: 0.01 µg/mL
- Plasma concentration [38]: 1.21 µg/mL
- Plasma concentration [39]: 4.2 µg/mL
- Plasma concentration [40]: 0 µg/mL
- Plasma concentration [41]: 0.48 µg/mL
- Plasma concentration [42]: 0.11 µg/mL

Compound: CCCN[C@@H]1[C@H](C)[C@@H](O)[C@](C)(O)[C@@H](CC)OC(=O)[C@H](C)[C@@H](OC2CC(C)(OC)C(O)C(C)O2)[C@H](C)[C@@H](OC2OC(C)CC(N(C)C)C2O)[C@](C)(O)C[C@H]1C (some centres not stated)
- MIC [1]: 0.5 mg/L (≈ 0.643 µM)
- ED50 [2]: 1.7 mg/kg
- ED50 [3]: 9 mg/kg
- ED50 [4]: 6 mg/kg
- ED50 [5]: 4.7 mg/kg
- ED50 [43]: 2.1 mg/kg
- ED50 [6]: 6.1 mg/kg
- ED50 [7]: 1.6 mg/kg
- ED50 [44]: 2.1 mg/kg
- ED50 [8]: 1.8 mg/kg
- ED50 [9]: 12 mg/kg
- ED50 [10]: 7 mg/kg
- ED50 [11]: 3 mg/kg
- ED50 [12]: 19 mg/kg
- ED50 [13]: 13 mg/kg
- ED50 [14]: 14 mg/kg
- ED50 [15]: 6 mg/kg
- Plasma concentration [45]: 0.08 µg/mL
- Plasma concentration [16]: 0.39 µg/mL
- Plasma concentration [17]: 0.75 µg/mL
- Plasma concentration [18]: 0.47 µg/mL
- Plasma concentration [19]: 0.06 µg/mL
- Plasma concentration [20]: 1.58 µg/mL
- Activity [46]: 4.28 µg/mL
- Activity [22]: 0.08 µg/mL
- Activity [23]: 0.17 µg/mL
- Activity [47]: 2.99 µg/mL
- Activity [24]: 0.31 µg/mL
- Activity [25]: 2.25 µg/mL
- Activity [26]: 4.9 µg/mL
- Activity [27]: 5.46 µg/mL
- Activity [28]: 5.08 µg/mL
- Activity [48]: 3.92 µg/mL
- Activity [49]: 4.8 µg/mL
- Plasma concentration [50]: 0.14 µg/mL
- Plasma concentration [51]: 0.18 µg/mL
- Plasma concentration [52]: 0.04 µg/mL
- Plasma concentration [30]: 0.01 µg/mL
- MIC [31]: 0.015 mg/L (≈ 0.0193 µM)
- MIC [32]: 0.25 mg/L (≈ 0.322 µM)
- MIC [33]: 0.03 mg/L (≈ 0.0386 µM)
- Plasma concentration [34]: 0.11 µg/mL
- MIC [35]: 0.12 mg/L (≈ 0.154 µM)
- Plasma concentration [41]: 0.08 µg/mL
- Plasma concentration [42]: 0.04 µg/mL
